Screening data as filed in PubChem.
Hits are enriched below; roughly 2.2% of the tested compounds scored in any of these assays.
core dimer inh: inhibitors of HCV core protein dimerization, primary screen, biochemical, TR-FRET, high-throughput | TR-FRET GST/Flag-core106 dimerization, 1536-well | inhibition, % at 5 µM | AID 1899, 2009 | hit rate 0.33% among 300,000;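 active = inhibition above the mean of all tested compounds plus 3 SD, set per screening campaign, cut at about 45% in these data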
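Assay system: tagged HCV core106 pair (GST and Flag); medium: KF-containing HEPES buffer, pH 7.45, DTT, CHAPS, BSA; also added: Eu donor and XL665 acceptor anti-tag antibodies; dosing: 5 µM single dose; timing: compound-protein-antibody incubation 4 h at 22.5 °C; signal: TR-FRET 671 and 617 nm emission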
GPR7 antag: GPR7 receptor antagonists, primary screen, cell-based, fluorescence, single concentration | Neuropeptides B/W receptor type 1 (Homo sapiens), P48145 | GPR7-expressing cells, fluorescence antagonist assay | inhibition, % at 4.4 µM | hit rate 1.1% among 290,000 | AID 1861, 2009; in the data active = inhibition above about 16%, passing the limit was not always enough;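 note: cells stimulated with the agonist NPW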
Target sequence (P48145 whole entry, looked up): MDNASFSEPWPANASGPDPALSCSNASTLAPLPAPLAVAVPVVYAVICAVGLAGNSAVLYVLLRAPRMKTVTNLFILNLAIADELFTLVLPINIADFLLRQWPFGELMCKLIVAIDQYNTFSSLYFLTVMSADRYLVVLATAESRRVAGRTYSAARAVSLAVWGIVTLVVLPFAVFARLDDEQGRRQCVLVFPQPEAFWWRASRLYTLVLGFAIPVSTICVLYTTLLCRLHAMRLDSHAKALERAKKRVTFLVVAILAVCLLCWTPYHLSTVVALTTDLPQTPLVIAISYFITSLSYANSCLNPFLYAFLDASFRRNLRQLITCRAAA
GRK2 inh: compounds blocking aptamer binding on GRK2 – biochemical, human GRK2, bead flow cytometry, HTS, primary screen | Beta-adrenergic receptor kinase 1 (Homo sapiens), P25098 | FAM-aptamer displacement from GRK2 | inhibition of aptamer binding, % at 10 µM | hit rate 0.59% among 330,000 | AID 488847, 2010;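 active = inhibition of aptamer binding above 40%, roughly 3 SD of noise, on plates passing a quality check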;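 note: median bead fluorescence of bound FAM aptamer so fluorescent compounds give negative values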
HCV NS3 hel inh: inhibitors of HCV NS3 helicase, primary screen, biochemical, Cy5 molecular beacon fluorescence; Hepatitis C virus NS3 helicase; hit rate 0.56% among 290,000; NS3 helicase DNA unwinding; inhibition, % at 10.9 µM;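 active = inhibition above the mean of all tested compounds plus 3 SD, set per campaign, cut at about 35% in these data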
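Material: hepatitis C virus NS3 helicase domain fragment enzyme; measured by: Cy5 fluorescence, 0 and 60 min reads; control set: DMSO and thioflavine S; incubation: 60 min unwinding reaction at 25 °C after ATP addition; read-out basis: % inhibition from 60/0 min fluorescence ratio, DMSO 0%, thioflavine S 100%; repeats: singlicate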
DNA FID counter: compounds displacing fluorescent DNA intercalator, primary screen, artefact control for HCV NS3 helicase inhibitor project, biochemical, FID fluorescence | hit rate 0.17% among 290,000 | inhibition, % at 7.9 µM | DNA fluorescent intercalator displacement | AID 1845, 2009; in the data active = inhibition above about 37%;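 note: higher means more ethidium bromide displaced from hairpin DNA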
DAGLB inh: DAGLB lipase inhibitors, primary screen, biochemical, fluorescence, HTS. Diacylglycerol lipase-beta (Homo sapiens), Q8NCG7. HEK293T DAGLB membrane lysate, EnzChek fluorogenic substrate. inhibition, % at 5.17 µM. hit rate 0.059% among 340,000. AID 504411, 2011; in the data active = inhibition above about 34%
GPR7 antag conf: GPR7 receptor antagonists, confirmation, cell-based, fluorescence, single concentration; AID 1952, 2009; hit rate 52% among 2,400; shares compounds with GPR7 antag; GPR7-expressing cells, calcium fluorescence antagonist mode; inhibition, % at 4.4 µM; in the data active = inhibition above about 24%;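 note: stimulated with the GPR7 agonist NPW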
MCHR1 antagonist: MCHR1 antagonists in cells, counter-screen for GPR7 antagonist project, cell-based, fluorescence, human; shares compounds with GPR7 antag; MCHR1-expressing cells, fluorescence antagonist assay; inhibition, % at 4.4 µM; hit rate 62% among 2,400; AID 2148, 2009; in the data active = inhibition above about 22%
Each line names hits and unclear results; the compound was inactive in the other large screens (follow-up assays come after a bar, where shown).

CNC(=S)N1CCC(c2nc3ccccc3s2)CC1	none
CC1CC(C)CN(C(=O)CN2C(=O)NC(c3ccccc3)(c3ccccc3)C2=O)C1 (centres undefined)	none (no result: core dimer inh, GPR7 antag, HCV NS3 hel inh, DNA FID counter)
O=C1CNC(=O)c2cc(Cl)ccc2N1	none (no result: core dimer inh, GPR7 antag, GRK2 inh, HCV NS3 hel inh, DNA FID counter)
Cc1ccc2c(c1)SC1=NC(c3ccccc3)(C(F)(F)F)NC(=O)N12 (centres undefined)	none (no result: DAGLB inh)
CCOc1ccc(CC(=O)Nc2cc(=O)n(C)c(=O)n2C)cc1	none
Cc1ccc([C@H]2N[C@]3(CCCN(Cc4ccc(C(F)(F)F)cc4)C3=O)[C@H]3C(=O)N(C)C(=O)[C@@H]23)cc1	none (no result: core dimer inh, GPR7 antag, GRK2 inh, HCV NS3 hel inh, DNA FID counter)
CCC(C)(C)c1ccc(OCCCC[n+]2cccc(C)c2)c(C(C)(C)CC)c1	GPR7 antag 21 (no result: core dimer inh, GRK2 inh) | GPR7 antag conf 78 | MCHR1 antagonist 90
COc1ccccc1N1CCN(C(=O)c2ccc3nc(-c4ccco4)c(-c4ccco4)nc3c2)CC1	none
Oc1ccccc1C=NNC(=S)NC1CC2C=CC1C2 (centres undefined)	none (no result: core dimer inh, GPR7 antag, GRK2 inh, HCV NS3 hel inh, DNA FID counter)
COc1ccc(CC2(CO)CCN(C(C)Cc3ccc(Cl)cc3)CC2)cc1 (centres undefined)	GPR7 antag 21 | GPR7 antag conf inactive | MCHR1 antagonist inactive
CC(C)(C)c1ccc(S(=O)(=O)N(CCCN2CCOCC2)Cc2cccs2)cc1	none
COc1ccc2cc3c(N)nn(C(=O)Cc4ccccc4OC)c3nc2c1	none
CC1CCCCN1CCCNC(=O)c1ccc2nc(N3CCCCC3)sc2c1 (centres undefined)	none
COc1cccc(CN(C)C(=O)C23CC4CC(CC(NC(C)=O)(C4)C2)C3)c1OC	none (no result: core dimer inh)
CC(C)Cc1ccc(C(C)C(=O)OCC(=O)c2c[nH]c3ccccc23)cc1 (centres undefined)	GPR7 antag 34 | GPR7 antag conf 67 | MCHR1 antagonist 78
CC1(c2ccc(OC(F)F)cc2)NC(=O)N(CC(=O)Nc2ccc3c(c2)OCO3)C1=O (centres undefined)	GPR7 antag 78.3 | GPR7 antag conf 82.5 | MCHR1 antagonist 81.8
O=Nc1c(O)[nH]c2ccc(Cl)c(Cl)c12	none (no result: core dimer inh, GPR7 antag, GRK2 inh, HCV NS3 hel inh, DNA FID counter)
Cc1ccc(C2=NNC(c3ccc(Cl)cc3)=Nc3ccccc32)o1	none
CC(=O)/C(=N/Nc1ccccc1Cl)Sc1nnc(C(O)c2ccccc2)n1-c1ccccc1 (centres undefined)	none
COc1ccc(C2CCCN2CC(O)COc2ccccc2C(C)C)cc1 (centres undefined)	GPR7 antag 24.1 | GPR7 antag conf 32.6 | MCHR1 antagonist 41.0
CCN(C(=O)COC(=O)Cn1cnc2c1c(=O)n(C)c(=O)n2C)C1CCS(=O)(=O)C1 (centres undefined)	GPR7 antag 28.7 | GPR7 antag conf inactive | MCHR1 antagonist inactive
c1ccc2c(-c3ccncc3)c[nH]c2c1	GPR7 antag 23 | GPR7 antag conf inactive | MCHR1 antagonist inactive
CCOC(=O)C1CCN(C(=O)c2ccc3c(c2)NC(=O)/C(=C\c2ccc(C)cc2)S3)CC1	GPR7 antag 33.5 | GPR7 antag conf inactive | MCHR1 antagonist 45.9
COCCN(CC(=O)Nc1cccc(C)c1C)C(=O)c1ccc2ccccc2n1	none (no result: core dimer inh, GPR7 antag, HCV NS3 hel inh, DNA FID counter)
CC(C)CC(=O)N1CCN(c2ccc([N+](=O)[O-])c(NCc3ccccc3)c2)CC1	GPR7 antag 36.4 | GPR7 antag conf 25.6 | MCHR1 antagonist 45.0
CCOc1ccc(C2C(C(=O)c3ccc(C)o3)=C(O)C(=O)N2Cc2cccnc2)cc1 (centres undefined)	none
COc1cccc(CN2C(=O)C3CCCN3c3ccc(S(=O)(=O)N4CCOCC4)cc32)c1 (centres undefined)	none (no result: DAGLB inh)
COc1ccc(OCC(O)Cn2c(=N)n(CCN3CCCCC3)c3ccccc32)cc1 (centres undefined)	GPR7 antag 28.6 | GPR7 antag conf inactive | MCHR1 antagonist 22.6
COc1ccc(CNCCC(c2ccccc2)c2ccc3c(c2)OCO3)cc1 (centres undefined)	GPR7 antag 40.7 | GPR7 antag conf 45.8 | MCHR1 antagonist 64.2
CCCN(CC(=O)Nc1ccccc1C)C(=O)C1CC(=O)N(c2ccc(C)cc2)C1 (centres undefined)	none (no result: core dimer inh, GPR7 antag, GRK2 inh, HCV NS3 hel inh, DNA FID counter)
Cc1ccc(C(=O)Nc2ccc(S(=O)(=O)N3CCN(C)CC3)cc2)cc1	GPR7 antag 45 | GPR7 antag conf inactive | MCHR1 antagonist inactive
CN(C)NC1=CC(=[N+]2CCCC2)CC(C)(C)C1	none
O=c1oc(CCCO)cc2ccccc12	none (no result: core dimer inh, GPR7 antag, HCV NS3 hel inh, DNA FID counter)
O=C(Nc1ccccc1-c1nc2ccccc2s1)C1=COCCO1	none
COc1ccccc1NC(=O)CSc1ccc(-c2ccco2)nn1	none
COc1cccc(C(=O)Nc2nc(-c3ccc(S(=O)(=O)N4CCOCC4)cc3)cs2)c1	none
O=C(/C=C/c1ccc(Cl)cc1)c1cccnc1	GPR7 antag 29 | GPR7 antag conf 51 | MCHR1 antagonist 78
CCc1ccc(C(=O)CN2C(=O)NC3(CCc4ccccc43)C2=O)cc1 (centres undefined)	none (no result: core dimer inh, GPR7 antag, HCV NS3 hel inh, DNA FID counter)
COc1ccc(NC(=O)C2CCN(S(=O)(=O)c3ccc(N4CCCC4=O)cc3)CC2)c(OC)c1	none
CCOc1ccc(NC(=O)CN(C)C(=O)CC2OC(=O)c3ccccc32)cc1OCC (centres undefined)	none (no result: GPR7 antag, HCV NS3 hel inh, DNA FID counter)
COc1cccc(CNC(=O)[C@H](C)NC(=O)C2CCN(S(=O)(=O)c3ccccc3)CC2)c1	none
CC(=O)Nc1ccc(S(=O)(=O)N(CCCN2CCOCC2)Cc2cccs2)cc1	GPR7 antag 24.9 | GPR7 antag conf inactive | MCHR1 antagonist inactive
CCC1CCCCN1CC(=O)c1c(C)[nH]c2cc(C)ccc12 (centres undefined)	none (no result: core dimer inh)
Cc1[nH]c2ccccc2c1CCNC(=O)c1ccc2c(c1[N+](=O)[O-])C(=O)c1ccccc1C2=O	none
Cn1cccc1Cc1nnc(SCC(=O)NCc2ccccc2Cl)n1-c1ccc(F)cc1	none
COc1ccc(-c2cc(C(F)(F)F)n3nc(C(=O)Nc4c(C)n(C)n(-c5ccccc5)c4=O)c(Cl)c3n2)cc1	none
